EWS-Fli inh = EWS/Fli-driven NR0B1 reporter inhibitors, primary screen, A673 cells, NR0B1 luciferase, luminescence, MLPCN library. inhibition, % at 12.6 µM. viability-normalised. AID 651661, 2012. hit rate 0.67% among 350,000;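 active = mean inhibition of at least 50% after viability correction, with every replicate also passing that limit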;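 note: firefly luciferase signal divided by Alamar Blue viability fluorescence both relative to DMSO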
Ecoli rRNA inh = reduced GFP signal of wild-type E. coli, primary screen, bacterial rRNA inhibitor project, GFP/RFP fluorescence, OD600, single point; E. coli WT GFP vs humanized-ribosome RFP mutants, 24 h; hits give low values; DMSO median 0, no signal -100; GFP signal change (wild-type ribosome), % (test concentration not listed); hit rate 1.6% among 350,000; AID 720706, 2013;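 active = significant combined selectivity score with lowered wild-type GFP, culture density cut under 30%, mutant RFP and density less affected; inactive = any of these conditions unmet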
LGR2 antag = inhibitors of bursicon-induced LGR2 CRE-luciferase signal, primary screen, cell-based, HEK293, CRE-luciferase reporter, bursicon stimulation. hit rate 0.35% among 380,000. inhibition, % at 9.99 µM. AID 720647, 2013. Drosophila bursicon receptor LGR2 (rickets). bursicon-stimulated, 4 h;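 active = drop in luminescence signal, shown as inhibition above about 50% in the replicate tests, limit read from the data, passing the limit was not always enough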;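 note: agonist challenge used bursicon conditioned medium at about half maximal strength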
E-sel inducer = E-selectin induction in HUVECs, primary screen, imaging, HUVEC, immunofluorescence imaging, single point; P16581; normalized: neutral wells 0, TNF-alpha wells 100; activation, % at 7.58 µM; hit rate 0.37% among 260,000; AID 686992, 2013;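 active = mean E-selectin-positive cell signal at least 10% of the positive control, reached in at least 60% of replicates, without over 20% cell loss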
Target sequence (P16581 whole entry, looked up): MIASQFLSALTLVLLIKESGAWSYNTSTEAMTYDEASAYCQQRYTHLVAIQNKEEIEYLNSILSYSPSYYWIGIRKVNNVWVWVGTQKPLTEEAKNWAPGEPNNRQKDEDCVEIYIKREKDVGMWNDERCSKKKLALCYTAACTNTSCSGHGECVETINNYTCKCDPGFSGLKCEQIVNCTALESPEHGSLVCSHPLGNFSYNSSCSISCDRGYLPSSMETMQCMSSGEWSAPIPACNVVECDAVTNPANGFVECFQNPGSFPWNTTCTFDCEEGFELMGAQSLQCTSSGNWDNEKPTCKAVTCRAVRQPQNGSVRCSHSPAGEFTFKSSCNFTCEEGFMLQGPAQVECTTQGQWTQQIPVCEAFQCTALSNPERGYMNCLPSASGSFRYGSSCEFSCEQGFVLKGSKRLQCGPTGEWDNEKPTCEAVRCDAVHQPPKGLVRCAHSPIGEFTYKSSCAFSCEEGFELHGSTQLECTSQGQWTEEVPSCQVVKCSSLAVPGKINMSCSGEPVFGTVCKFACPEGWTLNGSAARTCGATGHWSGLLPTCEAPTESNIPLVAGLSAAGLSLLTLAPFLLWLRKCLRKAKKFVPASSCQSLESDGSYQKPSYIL
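Read-out basis: % PE-positive cells; Test system: HUVEC primary endothelial cells; Technique: immunofluorescence imaging; Dosing: single-point compound dose.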
* = called active by the depositor; nt = no result shown. Only some compounds are listed: those with a hit (about 2.4% of all), similar ones and a draw of the others.

SMILES	EWS-Fli inh	Ecoli rRNA inh	LGR2 antag	E-sel inducer
c1ccc(-c2nn[nH]n2)cc1	8	-7	-3	nt
O=C(Nc1ccc(Br)cc1)N1CCc2ccccc2C1	-115	-39*	-68	1
Brc1ccc(CN2CCN(c3ccccc3)CC2)o1	10	2	-1	nt
COc1ccc(/C=N/NC(=O)CCn2cnc(-c3ccccc3)c2-c2ccccc2)cc1OC	54*	nt	-20	1
C[C@H]1CN(C)C(=O)c2cc(NS(C)(=O)=O)ccc2O[C@H]1CN(C)S(C)(=O)=O	nt	2	nt	nt
Cc1ccc(-c2cc(C(=O)N/N=C/c3ccccc3O)n[nH]2)o1	nt	-57	-42	nt
O=C(NC(c1ccc(F)cc1)c1ccc2ccccc2n1)C1CCN(Cc2ccc3ccccc3n2)CC1 (stereo not given)	12	-1	-16	0
COc1ccc(N/C=C\C(=O)c2ccc3ccccc3c2)cc1	6	4	-48	nt
O=C(NNc1ccc([N+](=O)[O-])cn1)Nc1ccc(N=Nc2ccccc2)cc1	-20	-4.1*	-19	0
FC(F)(F)c1ccc2c(c1)N1CCCC1CN2 (stereo not given)	2	6	11	58*
O=C(OCc1ccc(Br)cc1)c1cc([N+](=O)[O-])ccc1N1CCOCC1	62*	-7	24	7
CC(CN1CCCCC1)OC(=O)c1ccco1 (stereo not given)	-5	7	8	39*
CNC(=S)NC1CC2CCCC(C1)N2Cc1ccccc1OC (stereo not given)	-1	-17*	7	0
O=C(Nc1ccccc1N1CCCCC1)C1=COCCO1	7	-55	-1	35*
O=S(=O)(NC[C@@H]1CC[C@@H]2[C@@H](CN2Cc2ccccc2C(F)(F)F)O1)c1ccccc1	-2	nt	nt	nt
Cc1c(NC(=O)CN2C(=O)c3ccc([N+](=O)[O-])cc3C2=O)c(=O)n(-c2ccccc2)n1C	8	26	-17	nt
C[C@@H]1CN([C@@H](C)CO)C(=O)c2cccc(NC(=O)Nc3ccc(C(F)(F)F)cc3)c2O[C@@H]1CN(C)S(=O)(=O)c1ccc(Cl)cc1	-5	1	14	-3
CCOC(=O)c1csc(NC(=O)c2cc(=O)c3ccccc3o2)n1	-13	-26*	-21	nt
CCOc1cccc(C(=O)Nc2ccc3oc(Cc4ccc(Cl)cc4)nc3c2)c1	nt	-30*	16	nt
COc1ccc(OCc2cccc(C(=O)NN)c2)cc1	nt	nt	32	nt
C[C@H](CO)N1C[C@H](C)[C@@H](CN(C)C(=O)NC2CCCCC2)OCCCC[C@H](C)Oc2ccc(NC(=O)Nc3ccc(F)cc3)cc2C1=O	5	1	-3	nt
Cc1ccc(/C=C/C(=O)N(Cc2cccs2)C2CCS(=O)(=O)C2)cc1 (stereo not given)	-4	-29*	3	0
COc1cc(C2(c3ccc(O)c(OC)c3)C(=O)N(C)c3ccc(Br)cc32)ccc1O	-3	-43	8	nt
S=C(NCc1ccco1)N1CCC(c2nc3ccccc3o2)CC1	-7	14	-6	60*
C[C@H]1CN([C@@H](C)CO)C(=O)c2cc(C#CC3CCCCC3)cnc2O[C@@H]1CN(C)Cc1cncnc1	5	0	-17	1
SMILES	EWS-Fli inh	Ecoli rRNA inh	LGR2 antag	E-sel inducer
COc1ccc(NC(=O)c2nc(C)c(C3(C)CC(c4cccnc4)=NO3)s2)cc1 (stereo not given)	68*	-5	6	0
O=C(NCc1nnc(SCc2ccccc2)n1-c1ccccc1)C12CC3CC(CC(C3)C1)C2	17	-31*	7	0
COc1cccc(C2C(C#N)=C(N)Oc3cc(N)ccc32)c1OC (stereo not given)	nt	nt	-7	nt
CCN1CCN(Cc2ccc(NC(=O)c3cc(NC(=O)c4ccno4)cc(OC)c3)cc2C(F)(F)F)CC1	27	-10	8	0
Cc1cc(-c2ccccc2)n2ncc(-c3ccccc3)c2n1	38	26	60*	nt
OC(Cc1ccccc1Br)c1ncc(-c2ccc(Cl)cc2)[nH]1 (stereo not given)	-32	-61	6	159*
O=C(Nc1cc(Cl)ccc1-n1cncn1)c1ccc([N+](=O)[O-])o1	37	-21*	19	0
C#CC(=O)N(c1ccc(OC)c(OC)c1)C(C(=O)NC1CCCC1)c1cccs1 (stereo not given)	45	-28*	101*	nt
O=S(=O)(/N=C(/c1ccc(F)cc1)N1CCCCC1)c1ccc(Cl)cc1	2	-22*	-12	1
Cc1noc(C)c1NC(=O)Nc1ccc2c(c1)CC(=O)N([C@H](C)CO)C[C@H](C)[C@H](CN(C)C)O2	-8	2	-2	-3
Cc1ccc(CNC(=O)c2ccc(Br)o2)cc1	-14	-18*	-23	nt
O=C(NCCc1ccccc1)c1ccc(S(=O)(=O)N2CCCCC2)cc1	-4	4	-4	0
COc1cccc(NC(=O)N2CC3(C2)[C@@H](c2ccccc2)[C@@H](CO)N3C(=O)C2CCC2)c1	-3	-1	-4	0
Cc1ccc(S(=O)(=O)n2c(N)nc3ccccc32)cc1	3	3	nt	nt
c1ccc(Cc2cc[n+](Cc3ccccn3)cc2)cc1	7	21	5	45*
CCC[C@H](CN[C@@H](CNC)[C@H](C)CC)NCCc1cc(C(F)(F)F)cc(C(F)(F)F)c1	52*	-58	63*	0
COc1ccc(S(=O)(=O)N[C@H]2C=C[C@H](CC(=O)N3CCN(c4ccccc4)CC3)O[C@@H]2CO)cc1	3	-3	15	-2
C[C@@H]1CN([C@@H](C)CO)S(=O)(=O)c2ccc(C#Cc3ccc(F)cc3)cc2O[C@H]1CN(C)C(=O)CN(C)C	59*	-4	12	-1
COc1ccc(CC(N)c2csc(NC(=O)Nc3ccccc3Oc3ccccc3)n2)cc1 (stereo not given)	26	-55	2	0
O=C(/C=C/c1ccc(F)cc1)NC(=S)N1CCN(Cc2ccccc2)CC1	-8	-34*	-1	0
CCCCCCn1c2c(c(=N)c3c1CCC3)CCC2	nt	nt	22	nt
CCN(CC)CCn1c(=N)n(CC(=O)c2ccc(Br)s2)c2ccccc21	15	nt	nt	0
O=C(NCc1ccccc1)[C@H]1CCCN1C(=O)[C@H]1CCCN1C(=O)c1cccc2ccccc12	-3	-3	-11	0
Cn1nnnc1Sc1ncnc2scc(-c3cccc(C(F)(F)F)c3)c12	12	5	88*	0

Assay outcomes deposited in PubChem by Broad Institute.
